ChEMBL document CHEMBL4396873, “Discovery of Potent, Selective, and Short-Acting Peptidic V2 Receptor Agonists” (J Med Chem, 2019)
Activity calls are given as the source filed them. The rule behind the calls is not given here. Numbered stars: 1 amine (or outer) side, 2 acyl side, 3 side chain; on linkers, the order of the positions; unused ones are H or OH. Bridge positions count the residues as written; N and C are the ends. Square brackets hold non-standard residues; d marks the D form. Peptide text beside a SMILES is read from it. * marks the point of attachment. Phe(4-Cl) = N[C@@H](Cc1ccc(Cl)cc1)C(=O)O; Phe(4-Et) = CCc1ccc(C[C@H](N)C(=O)O)cc1; Phe(4-F) = N[C@@H](Cc1ccc(F)cc1)C(=O)O; Phe(4-Me) = Cc1ccc(C[C@H](N)C(=O)O)cc1; 2Thi = N[C@@H](Cc1cccs1)C(=O)O; X4 = N=C(N)NCCC[C@@H](CO)N*; X2 = N=C(N)NCCC[C@H](CO)N*; hCys = N[C@@H](CCS)C(=O)O; X1 = O=C(CCC[*:2])[*:1]; X3 = O=C(CC[*:2])[*:1]

Columns and labels:
Vasopressin V1a receptor = Vasopressin V1a receptor (Homo sapiens, UniProt P37288); experiment: Agonist activity at recombinant human V1a receptor expressed in HEK293 cells up to 1000 nM measured after 5 hrs by luciferase reporter gene assay; format: cell-based; settings: hek293, 5 h
Chain of Vasopressin V1a receptor (P37288 whole entry): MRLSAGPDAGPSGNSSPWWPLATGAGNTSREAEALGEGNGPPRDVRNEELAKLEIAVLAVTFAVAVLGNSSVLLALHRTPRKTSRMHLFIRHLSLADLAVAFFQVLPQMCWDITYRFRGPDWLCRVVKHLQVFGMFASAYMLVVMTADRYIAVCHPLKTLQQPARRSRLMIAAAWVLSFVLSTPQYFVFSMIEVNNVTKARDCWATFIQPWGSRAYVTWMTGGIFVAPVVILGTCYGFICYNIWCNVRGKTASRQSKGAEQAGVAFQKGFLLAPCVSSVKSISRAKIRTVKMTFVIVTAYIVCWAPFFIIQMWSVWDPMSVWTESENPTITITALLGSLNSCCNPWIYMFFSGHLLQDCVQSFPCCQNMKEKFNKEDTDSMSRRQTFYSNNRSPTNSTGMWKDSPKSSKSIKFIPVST

Oxytocin receptor = biological target: T1, Oxytocin receptor (Homo sapiens, UniProt P30559); experiment: Agonist activity at human OTR stably expressed in CHOK1 cells by NFAT-luciferase reporter gene assay; format: cell-based
T1 sequence (P30559 whole entry): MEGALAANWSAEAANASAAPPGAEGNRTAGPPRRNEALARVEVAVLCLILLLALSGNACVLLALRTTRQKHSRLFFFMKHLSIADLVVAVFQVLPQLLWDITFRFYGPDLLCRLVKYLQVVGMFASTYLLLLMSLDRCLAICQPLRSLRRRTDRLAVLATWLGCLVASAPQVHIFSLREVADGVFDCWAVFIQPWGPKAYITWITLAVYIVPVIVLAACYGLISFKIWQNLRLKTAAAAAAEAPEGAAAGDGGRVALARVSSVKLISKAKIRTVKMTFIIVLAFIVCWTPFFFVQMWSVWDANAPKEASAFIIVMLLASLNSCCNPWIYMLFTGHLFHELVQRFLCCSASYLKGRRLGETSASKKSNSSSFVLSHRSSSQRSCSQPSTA

[1] = Clearance in Sprague-Dawley rat at 0.1 mg/kg, iv administered as cassette dose by LC-MS/MS analysis; format: ADME, organism-based; settings: in vivo
[2] = Protein binding in rat plasma at 200 to 1000 ng/ml measured after 15 mins by UC-LC/MS/MS analysis; format: ADME, cell-free; settings: read-out: PPB (converted)
Method in brief: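 Peptide spiked into rat plasma to final 200-1000 ng/mL, incubated 15 min at 37 °C, ultracentrifuged at 773,000 xg for 30 min at 37 °C; middle-layer sample quantified by LC/MS/MS; binding (%) = (Ci − Cm)/Ci × 100; quadruplicate.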

[3] = Non-renal clearance in nephrectomized Sprague-Dawley rat at 0.1 mg/kg, iv administered as cassette dose by LC-MS/MS analysis; format: ADME, organism-based; settings: in vivo
[4] = biological target: T2, Oxytocin receptor (Homo sapiens) (UniProt P30559); experiment: Agonist activity at human OTR stably expressed in CHOK1 cells up to 10000 nM by NFAT-luciferase reporter gene assay; format: cell-based
T2 sequence (whole entry): T1 sequence (P30559 whole entry)

Vasopressin V2 receptor = Vasopressin V2 receptor (Homo sapiens, UniProt P30518); experiment: Agonist activity at recombinant human V2 receptor expressed in HEK293 cells measured after 5 hrs by cAMP response element driven luciferase reporter gene assay; format: functional, cell-based
Chain of Vasopressin V2 receptor (P30518 whole entry): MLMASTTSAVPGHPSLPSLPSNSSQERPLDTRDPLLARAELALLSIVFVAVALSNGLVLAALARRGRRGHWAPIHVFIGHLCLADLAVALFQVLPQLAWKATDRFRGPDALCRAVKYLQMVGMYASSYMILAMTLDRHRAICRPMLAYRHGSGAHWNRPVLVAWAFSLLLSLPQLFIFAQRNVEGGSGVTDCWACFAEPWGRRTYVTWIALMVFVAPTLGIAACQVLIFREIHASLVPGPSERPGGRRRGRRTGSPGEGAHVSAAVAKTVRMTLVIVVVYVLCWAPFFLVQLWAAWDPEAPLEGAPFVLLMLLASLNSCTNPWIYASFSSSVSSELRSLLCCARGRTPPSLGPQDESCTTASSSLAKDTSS

[5] = biological target: T2, Oxytocin receptor (Homo sapiens); experiment: Agonist activity at human OTR stably expressed in CHOK1 cells by NFAT-luciferase reporter gene assay relative to control; format: cell-based

Activity (Vasopressin V1a receptor) | EC50 (Oxytocin receptor) [nM] | clearance [1] [mL/min/kg] | fraction unbound at […] [2] | CL [3] [%] | Activity [4] | EC50 (Vasopressin V2 receptor) [nM] | Efficacy [5] [%] | SMILES
Not Active | > 10000 | 8.1 | 0.19 |  |  |  |  | CC(C)[C@@H]1NC(=O)[C@H](Cc2cccs2)NC(=O)[C@H](Cc2ccc(Cl)cc2)NC(=O)CCCSC[C@@H](C(=O)N2CCC[C@H]2C(=O)N[C@H](CO)CCCNC(=N)N)NC(=O)[C@H](CC(N)=O)NC1=O ([Phe(4-Cl)][2Thi]VNCP-X4; linker N-5 via X1)
Not Active |  | 5.3 | 0.1 | 67 | inactive | 0.19 |  | CCNC(=O)[C@@H](CCCNC(=N)N)NC(=O)[C@@H]1CCCN1C(=O)[C@@H]1CCSCCC(=O)N[C@@H](Cc2ccc(Cl)cc2)C(=O)N[C@@H](Cc2cccs2)C(=O)N[C@@H](C(C)C)C(=O)N[C@@H](CC(N)=O)C(=O)N1
Not Active | > 10000 | 5.3 | 0.32 | 30 |  |  |  | Cc1ccc(C[C@@H]2NC(=O)CCCSC[C@@H](C(=O)N3CCC[C@H]3C(=O)N[C@@H](CO)CCCNC(=N)N)NC(=O)[C@H](CC(N)=O)NC(=O)[C@H](C(C)C)NC(=O)[C@H](Cc3cccs3)NC2=O)cc1 ([Phe(4-Me)][2Thi]VNCP-X2; linker N-5 via X1)
Not Active | > 10000 | 9.4 | 0.16 | 80 |  | 0.35 |  | CCc1ccc(C[C@@H]2NC(=O)CCCSC[C@@H](C(=O)N3CCC[C@H]3C(=O)N[C@@H](CO)CCCNC(=N)N)NC(=O)[C@H](CC(N)=O)NC(=O)[C@H](C(C)C)NC(=O)[C@H](Cc3cccs3)NC2=O)cc1 ([Phe(4-Et)][2Thi]VNCP-X2; linker N-5 via X1)
Not Active | > 10000 | 4 | 0.2 |  |  |  |  | CC(C)[C@@H]1NC(=O)[C@H](Cc2cccs2)NC(=O)[C@H](Cc2ccc(Cl)cc2)NC(=O)CCCSC[C@@H](C(=O)N2CCC[C@H]2C(=O)N[C@@H](CO)CCCNC(=N)N)NC(=O)[C@H](CC(N)=O)NC1=O ([Phe(4-Cl)][2Thi]VNCP-X2; linker N-5 via X1)
Not Active | > 10000 | 2.8 | 0.11 | 66 |  |  |  | CC(C)[C@@H]1NC(=O)[C@H](Cc2cccs2)NC(=O)[C@H](Cc2ccc(Cl)cc2)NC(=O)CCSCC[C@@H](C(=O)N2CCC[C@H]2C(=O)N[C@@H](CO)CCCNC(=N)N)NC(=O)[C@H](CC(N)=O)NC1=O ([Phe(4-Cl)][2Thi]VN[hCys]P-X2; linker N-5 via X3)
Not Active |  | 15 | 0.15 | 58 | inactive | 0.45 |  | CC(C)NC(=O)[C@@H](CCCNC(=N)N)NC(=O)[C@@H]1CCCN1C(=O)[C@@H]1CSCCCC(=O)N[C@@H](Cc2ccc(Cl)cc2)C(=O)N[C@@H](Cc2cccs2)C(=O)N[C@@H](C(C)C)C(=O)N[C@@H](CC(N)=O)C(=O)N1
Not Active |  | 34 | 0.07 | 100 | inactive | 0.17 |  | CC(C)[C@@H]1NC(=O)[C@H](Cc2cccs2)NC(=O)[C@H](Cc2ccc(Cl)cc2)NC(=O)CCCSC[C@@H](C(=O)N2CSC[C@H]2C(=O)N[C@H](CCCNC(=N)N)C(=O)NCCc2cccs2)NC(=O)[C@H](CC(N)=O)NC1=O
Not Active | 230 | 8.1 | 0.85 |  |  | 0.1 |  | CC(C)[C@@H]1NC(=O)[C@H](Cc2cccs2)NC(=O)[C@H](Cc2ccc(O)cc2)NC(=O)CCCSC[C@@H](C(=O)N2CCC[C@H]2C(=O)N[C@H](CO)CCCNC(=N)N)NC(=O)[C@H](CC(N)=O)NC1=O (Y[2Thi]VNCP-X4; linker N-5 via X1)
Not Active |  | 27 | 0.04 | 100 | inactive | 0.3 |  | CC(C)[C@@H]1NC(=O)[C@H](Cc2ccc(F)cc2)NC(=O)[C@H](Cc2ccc(Cl)cc2)NC(=O)CCCSC[C@@H](C(=O)N2CSC[C@H]2C(=O)N[C@H](CCCNC(=N)N)C(=O)NCCc2cccs2)NC(=O)[C@H](CC(N)=O)NC1=O
Not Active |  | 14 | 0.55 | 71 | inactive | 0.26 |  | CC(C)[C@@H]1NC(=O)[C@H](Cc2cccs2)NC(=O)[C@H](Cc2ccc(O)cc2)NC(=O)CCCSC[C@@H](C(=O)N2CCC[C@H]2C(=O)N[C@H](CCCNC(=N)N)C(=O)NCc2ccccc2)NC(=O)[C@H](CC(N)=O)NC1=O
Not Active |  | 11 | 0.12 | 81 | inactive | 0.32 |  | CCNC(=O)[C@@H](CCCNC(=N)N)NC(=O)[C@@H]1CCCN1C(=O)[C@@H]1CSSCCC(=O)N[C@@H](Cc2ccc(Cl)cc2)C(=O)N[C@@H](Cc2cccs2)C(=O)N[C@@H](C(C)C)C(=O)N[C@@H](CC(N)=O)C(=O)N1
Not Active | 140 | 38 | 0.09 | 100 |  |  | 32 | CC(C)[C@@H]1NC(=O)[C@H](Cc2cccs2)NC(=O)[C@H](Cc2ccc(Cl)cc2)NC(=O)CCCSC[C@@H](C(=O)N2CSC[C@H]2C(=O)N[C@H](CCCNC(=N)N)C(=O)NCc2ccccc2)NC(=O)[C@H](CC(N)=O)NC1=O
Not Active | > 10000 | 3.8 | 0.07 |  |  |  |  | CC(C)[C@@H]1NC(=O)[C@H](Cc2ccc(F)cc2)NC(=O)[C@H](Cc2ccc(Cl)cc2)NC(=O)CCCSC[C@@H](C(=O)N2CCC[C@H]2C(=O)N[C@@H](CO)CCCNC(=N)N)NC(=O)[C@H](CC(N)=O)NC1=O ([Phe(4-Cl)][Phe(4-F)]VNCP-X2; linker N-5 via X1)
Not Active |  | 9.1 | 0.18 |  | inactive | 0.27 |  | CNC(=O)[C@@H](CCCNC(=N)N)NC(=O)[C@@H]1CCCN1C(=O)[C@@H]1CSCCCC(=O)N[C@@H](Cc2ccc(Cl)cc2)C(=O)N[C@@H](Cc2cccs2)C(=O)N[C@@H](C(C)C)C(=O)N[C@@H](CC(N)=O)C(=O)N1
Not Active | 160 | 6.9 | 0.74 |  |  | 0.08 |  | CC(C)[C@@H]1NC(=O)[C@H](Cc2cccs2)NC(=O)[C@H](Cc2ccc(O)cc2)NC(=O)CCSCC[C@@H](C(=O)N2CCC[C@H]2C(=O)N[C@@H](CO)CCCNC(=N)N)NC(=O)[C@H](CC(N)=O)NC1=O (Y[2Thi]VN[hCys]P-X2; linker N-5 via X3)
Not Active |  | 3.3 | 0.09 |  | inactive | 0.29 |  | CCNC(=O)[C@@H](CCCNC(=N)N)NC(=O)[C@@H]1C[C@@H](O)CN1C(=O)[C@@H]1CSCCCC(=O)N[C@@H](Cc2ccc(Cl)cc2)C(=O)N[C@@H](Cc2ccccc2)C(=O)N[C@@H](C(C)C)C(=O)N[C@@H](CC(N)=O)C(=O)N1
